ChEMBL document CHEMBL3351523 (Bioorg Med Chem, 2014)

What was measured:
[1] = system: Vesicular stomatitis virus; experiment: Antiviral activity against Vesicular stomatitis virus infected in african green monkey Vero 76 cells assessed as reduction in plaque number after 2 days by plaque reduction assay; type: functional, organism-based; settings: 48 h
[2] = Cytotoxicity against mock-infected MDBK cells after 48 to 96 hrs by MTT assay; type: cell-based, Bos taurus; settings: cattle
Procedure, shortened: (§1)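 Mock-infected MDBK (6 × 10^5 cells/mL; MEM-E, 10% horse serum, 1 mM pyruvate) or BHK (1 × 10^6 cells/mL; MEM-E, 10% FBS) cells were incubated at 37 °C, 5% CO2 with serial dilutions from 100 µM, 1:5. Viability by MTT after 48–96 h. CC50 from linear regression against untreated controls.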

[3] = Cytotoxicity against mock-infected BHK21 cells after 48 to 96 hrs by MTT assay; type: functional; settings: Mesocricetus auratus, BHK-21; procedure, shortened: as §1
[4] = system: Coxsackievirus B5; experiment: Antiviral activity against Coxsackievirus B5 infected in african green monkey Vero 76 cells assessed as reduction in plaque number after 3 days by plaque reduction assay; type: functional, organism-based; settings: Enterovirus B, 72 h
[5] = system: Poliovirus 1; experiment: Antiviral activity against Poliovirus type 1 Sabin strain infected in african green monkey Vero 76 cells assessed as reduction in plaque number after 2 days by plaque reduction assay; type: functional, organism-based; settings: Enterovirus C, 48 h
[6] = system: Vaccinia virus; experiment: Antiviral activity against Vaccinia Virus infected in african green monkey Vero 76 cells assessed as reduction in plaque number after 3 days by plaque reduction assay; type: functional, organism-based; settings: Orthopoxvirus vaccinia, 72 h
[7] = system: Respiratory syncytial virus; experiment: Antiviral activity against Respiratory syncytial virus infected in african green monkey Vero 76 cells assessed as reduction in plaque number after 5 days by plaque reduction assay; type: functional, organism-based; settings: human respiratory syncytial virus, 120 h
[8] = system: Bovine viral diarrhea virus 1; experiment: Antiviral activity against Bovine viral diarrhea virus infected in MDBK cells assessed as inhibition of virus-induced cytopathogenicity after 3 to 4 days by MTT assay; type: functional, organism-based; settings: Bovine viral diarrhea virus isolates and strains
[9] = system: Yellow fever virus; experiment: Antiviral activity against Yellow fever virus infected in BHK21 cells assessed as inhibition of virus-induced cytopathogenicity after 3 to 4 days by MTT assay; type: functional, organism-based; settings: BHK-21
[10] = Cytotoxicity against mock-infected human MT4 cells after 96 hrs by MTT assay; type: cell-based
Procedure, shortened: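 Exponentially growing MT-4 cells were seeded at 1 × 10^5 cells/mL in RPMI-1640 with 10% FBS and held at 37 °C, 5% CO2 with serial compound dilutions. Viability was read by MTT after 96 h. CC50 from linear regression against untreated controls.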

[11] = system: Human alphaherpesvirus 1; experiment: Antiviral activity against HSV1 infected in african green monkey Vero 76 cells assessed as reduction in plaque number after 3 days by plaque reduction assay; type: functional, organism-based; settings: Human alphaherpesvirus 1, Vero, 72 h
[12] = system: Human immunodeficiency virus 1; experiment: Antiviral activity against HIV1 infected in human MT4 cells assessed as inhibition of virus-induced cytopathogenicity after 4 days by MTT assay; type: functional, organism-based; settings: Human immunodeficiency virus 1, MT4, 96 h
Procedure, shortened: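 MT-4 cells (1 × 10^4/well in RPMI) were infected acutely with HIV-1 IIIB, 100 CCID50 (m.o.i. 0.01), with serial dilutions from 100 µM, 1:5. After 4 days at 37 °C, protection from virus-induced cytopathogenicity was read by MTT. EC50 came from linear regression against untreated controls.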

[13] = system: Reovirus sp.; experiment: Antiviral activity against Reovirus type-1 infected in BHK21 cells assessed as inhibition of virus-induced cytopathogenicity after 3 to 4 days by MTT assay; type: functional, organism-based; settings: BHK-21
[14] = Cytotoxicity against mock-infected african green monkey Vero 76 cells after 48 to 96 hrs by MTT assay; type: cell-based; settings: chlorocebus sabaeus, mock-infected Vero 76 cells

| Structure (SMILES) | EC50 [1] | CC50 [2] | CC50 [3] | EC50 [4] | EC50 [5] | EC50 [6] | EC50 [7] | EC50 [8] | EC50 [9] | CC50 at 96 h [10] | EC50 [11] | EC50 [12] | EC50 [13] | CC50 [14] |
| --- | --- | --- | --- | --- | --- | --- | --- | --- | --- | --- | --- | --- | --- | --- |
| Clc1cc2nc(Cc3ccc(Br)cc3)[nH]c2cc1Cl | > 100 µM | 10 µM | 10 µM | > 100 µM | > 100 µM | > 100 µM | > 100 µM | > 100 µM | > 100 µM | 68 µM | > 100 µM | > 100 µM | > 100 µM | 73 µM |
| CC(=O)Nc1ccc(Cc2nc3cc(Cl)c(Cl)cc3[nH]2)cc1 | > 100 µM | > 100 µM | > 100 µM | > 100 µM | > 100 µM | > 100 µM | > 100 µM | > 100 µM | > 100 µM | > 100 µM | > 100 µM | > 100 µM | > 100 µM | > 100 µM |
| CC(CC(=O)O)n1c(Cc2ccc(Cl)cc2)nc2ccccc21 (stereo not given) | > 100 µM | > 100 µM | > 100 µM | > 100 µM | > 100 µM | > 100 µM | > 100 µM | > 100 µM | > 100 µM | > 100 µM | > 100 µM | > 100 µM | > 100 µM | > 100 µM |
| c1ccc2[nH]c(C[C@@H]3CCCN4CCCC[C@H]34)nc2c1 | > 100 µM | > 100 µM | 78 µM | > 100 µM | > 100 µM | > 100 µM | > 100 µM | 34 µM | > 100 µM | 17 µM | > 100 µM | > 100 µM | > 100 µM | > 100 µM |
| Clc1ccc2[nH]c(C[C@@H]3CCCN4CCCC[C@H]34)nc2c1 | > 100 µM | 77 µM | 52 µM | > 100 µM | > 100 µM | > 100 µM | > 100 µM | 17 µM | > 100 µM | 53 µM | > 100 µM | > 100 µM | > 100 µM | > 100 µM |
| c1ccc2[nH]c(C[C@H]3CCCN4CCCC[C@H]34)nc2c1 | > 100 µM | > 100 µM | > 100 µM | > 100 µM | > 100 µM | > 100 µM | > 100 µM | > 100 µM | > 100 µM | > 100 µM | > 100 µM | > 100 µM | > 100 µM | > 100 µM |
| c1ccc2[nH]c(CCCC3NCC4CNCC3C4)nc2c1 (stereo not given) | > 100 µM | > 100 µM | > 100 µM | > 100 µM | > 100 µM | > 100 µM | > 100 µM | > 100 µM | > 100 µM | > 100 µM | > 100 µM | > 100 µM | > 100 µM | > 100 µM |
| Clc1ccc2[nH]c(CCCC3NCC4CNCC3C4)nc2c1 (stereo not given) | > 100 µM | > 100 µM | > 100 µM | > 100 µM | > 100 µM | > 100 µM | > 100 µM | > 100 µM | 25 µM | > 100 µM | > 100 µM | > 100 µM | > 100 µM | > 100 µM |
| c1ccc2[nH]c(CCCC3NCC4CC3CN3CCCCC43)nc2c1 (stereo not given) | > 100 µM | > 100 µM | > 100 µM | > 100 µM | > 100 µM | > 100 µM | > 100 µM | 94 µM | 87 µM | > 100 µM | > 100 µM | > 100 µM | > 100 µM | > 100 µM |
| Clc1ccc2[nH]c(CCCC3NCC4CC3CN3CCCCC43)nc2c1 (stereo not given) | > 100 µM | 56 µM | 18 µM | > 100 µM | > 100 µM | > 100 µM | > 100 µM | > 100 µM | > 100 µM | 51 µM | > 100 µM | > 100 µM | > 100 µM | 59 µM |
